From PubChem BioAssay
Active and inactive are the calls of the source.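 How the source made its calls, unless noted: active means viability loss from added drug above about 55%, and viability with drug at most 40%, in both replicates (limit read from the data, passing the limit was not always enough); inconclusive means both conditions met in only one replicate; inactive means neither replicate meets both conditions.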

What was measured:
[1] = reducers of endogenous Her2 protein level, primary screen, SKBR3 breast tumor cells, AlphaScreen, ATP viability (AID 461;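 active means Her2 level under about 52% in both replicate screens, with viability over 70% of control, limit read from the data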;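 on Her2 level: lower value means less Her2 protein in the cells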;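 on viability: percent of carrier control wells set as 100% viability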); conditions: 18-24 h, measured here: SKBR3 viability, ATP luminescence, at 10 µM
[2] = molecular target: Receptor tyrosine-protein kinase erbB-2 (Homo sapiens) (UniProt P04626); assay: as above; conditions: 18-24 h, at 10 µM, stronger effect = lower value
[3] = SK-BR-3 cell growth inhibitors, pilot screen, 24 h, human (AID 572;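 active means viability at or below 10% of carrier control in both of two separate runs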;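 further: compound exposure lasted between 18 and 24 h rather than exactly 24 h; 100% = carrier-treated control wells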); conditions: SK-BR-3 viability, CellTiter-Glo luminescence, at 10 µM, stronger effect = lower value
[4] = HUVEC growth inhibition – cell-based, human, primary screen (AID 575;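 active means viability at or below 30% in both replicate assays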;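 further: 100% = median of untreated cell wells with 0.1% DMSO on each plate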); conditions: HUVEC proliferation, CellTiter-Glo luminescence, 72 h; at 10 µM; stronger effect = lower value
Method in brief: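 Test system: primary human umbilical vein endothelial cells. Quantity: 1250 cells/well. Compound: single 10 µM dose, 0.1% DMSO, from 5x medium stock. Timing: 72 h treatment at 37 °C. Detection: ATP-based CellTiter-Glo luminescent read. Benchmarks: vehicle and MePR control wells. Format: 384-well plates coated with collagen.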

[5] = growth inhibitors of H69AR lung tumor, primary screen, human, duplicate replicates (AID 580;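 active means viability at or under a set limit in both replicates, limit being median viability minus 3 SD, cut at about 48% in these data, passing the limit was not always enough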;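 further: 100% = mean luminescence of untreated wells and 0% = no signal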); conditions: H69AR lung tumor cells viability, ATP luminescence, 72 h; at 10 µM; stronger effect = lower value
[6] = reversal of MRP1-mediated doxorubicin resistance, pilot screen, H69AR cells, doxorubicin co-treatment (AID 601); conditions: CellTiter-Glo, 72 h, at 10 µM; for differential viability (reversal): stronger effect = higher value
[7] = 384-well plate pilot, post-Golgi transport modulator project, inhibition of yeast transport mutant growth (AID 636; in the data active means inhibition above about 31%); conditions: absorbance 615 nm, about 18 h, stronger effect = higher value
[8] = growth suppression of yeast trafficking mutant, preliminary HTS, modulators of trafficking downstream of Golgi apparatus project, 1536-format plate, OD 615 nm (AID 637; in the data active means inhibition above about 30%); conditions: yeast transport mutant growth, absorbance 615 nm, 18 h; stronger effect = higher value
[9] = H69AR cells + 2 uM doxorubicin, measured here: viability with 2 uM doxorubicin, stronger effect = lower value
[10] = H69AR cells, compound alone cytotoxicity

Chain of Receptor tyrosine-protein kinase erbB-2 (Homo sapiens) (P04626 whole entry, looked up): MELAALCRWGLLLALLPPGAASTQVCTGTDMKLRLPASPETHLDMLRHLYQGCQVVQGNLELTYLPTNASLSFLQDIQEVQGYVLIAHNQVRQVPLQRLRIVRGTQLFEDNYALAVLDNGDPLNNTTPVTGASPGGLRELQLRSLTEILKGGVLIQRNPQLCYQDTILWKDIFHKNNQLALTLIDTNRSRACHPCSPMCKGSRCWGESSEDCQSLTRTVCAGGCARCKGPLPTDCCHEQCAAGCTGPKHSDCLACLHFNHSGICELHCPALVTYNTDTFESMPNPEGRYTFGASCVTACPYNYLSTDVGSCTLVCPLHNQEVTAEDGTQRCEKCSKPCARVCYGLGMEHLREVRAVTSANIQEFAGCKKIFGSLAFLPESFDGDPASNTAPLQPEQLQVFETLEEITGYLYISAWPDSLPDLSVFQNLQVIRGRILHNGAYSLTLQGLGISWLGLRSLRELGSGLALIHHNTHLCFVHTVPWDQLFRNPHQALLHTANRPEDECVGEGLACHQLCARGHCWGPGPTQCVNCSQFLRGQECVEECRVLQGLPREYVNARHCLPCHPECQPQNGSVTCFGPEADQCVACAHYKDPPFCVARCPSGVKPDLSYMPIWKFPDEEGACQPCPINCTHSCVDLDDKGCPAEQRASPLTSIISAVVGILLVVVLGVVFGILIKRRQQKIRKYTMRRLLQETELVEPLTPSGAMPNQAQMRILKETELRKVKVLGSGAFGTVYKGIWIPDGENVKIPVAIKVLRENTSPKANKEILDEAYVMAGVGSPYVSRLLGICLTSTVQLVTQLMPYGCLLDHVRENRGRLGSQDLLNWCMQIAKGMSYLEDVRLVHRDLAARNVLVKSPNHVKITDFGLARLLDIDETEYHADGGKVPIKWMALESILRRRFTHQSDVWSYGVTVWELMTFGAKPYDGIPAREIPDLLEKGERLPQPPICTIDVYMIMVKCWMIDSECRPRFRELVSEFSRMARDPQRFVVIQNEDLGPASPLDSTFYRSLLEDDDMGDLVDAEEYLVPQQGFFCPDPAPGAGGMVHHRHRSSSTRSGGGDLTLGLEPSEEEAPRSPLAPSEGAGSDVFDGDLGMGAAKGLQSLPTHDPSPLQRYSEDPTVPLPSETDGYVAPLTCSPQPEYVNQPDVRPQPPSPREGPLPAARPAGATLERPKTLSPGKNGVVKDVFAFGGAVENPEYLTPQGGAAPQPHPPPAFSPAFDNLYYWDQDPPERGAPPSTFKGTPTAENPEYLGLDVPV

Row | SMILES | viability [1] | Her2 level [2] | viability [3] | viability [4] | viability [5] | differential viability (reversal) ([6]; H69AR cells + 2 uM doxorubicin) | viability [6, 9] | viability [6, 10] | inhibition [7] | inhibition [8]
1 | CCNC(=O)C1CC(=O)N(Cc2ccc3c(c2)OCO3)C(=Nc2ccc(OCC)cc2)S1 (stereo not given) | 94.5% | 76% (inactive) | 94.5% (inactive) | 48.6% (inactive) | 66.1% (inactive) | 2.95% (inactive) | 63.1% | 66.1% | -2.11% (inactive) | 6.89% (inactive)
2 | Cc1cc(C(=O)CSCCCn2c(=O)[nH]c3ccccc32)c(C)n1C | 105% | 98% (inactive) | 105% (inactive) | 110% (inactive) | 98.1% (inactive) | 9.45% (inactive) | 88.7% | 98.1% | 0.41% (inactive) | -5.08% (inactive)
3 | COc1ccc(-c2cc(N3CCCC3)n3ncnc3n2)cc1 | 86% | 94.5% (inactive) | 86% (inactive) | 78.7% (inactive) | 87.2% (inactive) | 11.9% (inactive) | 75.2% | 87.2% | -5.27% (inactive) | -2.46% (inactive)
4 | COCCCNC(=O)CSc1nc2ccc(N3CCOCC3)cc2c(=O)n1CCc1ccccc1 | 104% | 87% (inactive) | 104% (inactive) | 70.3% (inactive) | 94.9% (inactive) | -5.04% (inactive) | 99.9% | 94.9% | -2.73% (inactive) | -0.48% (inactive)
5 | CC1Cc2ccccc2N1C(=O)c1cccnc1 (stereo not given) | 121% | 91.5% (inactive) | 121% (inactive) | 92.8% (inactive) | 98.1% (inactive) | 2.02% (inactive) | 96% | 98.1% | -2.21% (inactive) | -0.16% (inactive)
6 | CCOc1ccc(N(CC(=O)NCC2CCCO2)S(=O)(=O)c2ccc(OC)c(OC)c2)cc1 (stereo not given) | 105% | 98.5% (inactive) | 105% (inactive) | 118% (inactive) | 116% (inactive) | 19.2% (inactive) | 96.3% | 116% | -4% (inactive) | -5.97% (inactive)
7 | CC(=O)Nc1ccc(-c2nn[nH]n2)cc1Cl | 87% | 89% (inactive) | 87% (inactive) | 104% (inactive) | 104% (inactive) | 8.39% (inactive) | 95.6% | 104% | -1.6% (inactive) | -2.9% (inactive)
8 | NC(=O)CSCc1ccc(Br)cc1 | 100% | 91.5% (inactive) | 100% (inactive) | 98.6% (inactive) | 108% (inactive) | 0.415% (inactive) | 108% | 108% | -4.67% (inactive) | 2.62% (inactive)
9 | OC(CN1CCCCC1)Cn1c(C(F)(F)F)nc2ccccc21 (stereo not given) | 85.5% | 103% (inactive) | 85.5% (inactive) | 105% (inactive) | 83.4% (inactive) | -3.04% (inactive) | 86.4% | 83.4% | 0% (inactive) | 3.5% (inactive)
10 | Cc1ccc2cc(CN(CC(C)C)C(=O)C3CCCO3)c(=O)[nH]c2c1 (stereo not given) | 95% | 98% (inactive) | 95% (inactive) | 102% (inactive) | 102% (inactive) | 5.11% (inactive) | 96.8% | 102% | -2.5% (inactive) | -4.18% (inactive)
11 | Cc1cc(C)c2oc(=O)cc(CN3CCOCC3)c2c1 | 102% | 97% (inactive) | 102% (inactive) | 87.3% (inactive) | 91.4% (inactive) | 3.58% (inactive) | 87.9% | 91.4% | -6.93% (inactive) | 2.26% (inactive)
12 | COc1ccccc1C1C(C#N)=C(N)Oc2cc(C)n(Cc3ccccn3)c(=O)c21 (stereo not given) | 108% | 133% (inactive) | 108% (inactive) | 93.9% (inactive) | 90.2% (inactive) | -2.41% (inactive) | 92.6% | 90.2% | -0.66% (inactive) | -6.94% (inactive)
13 | O=C(Cc1ccc(Br)cc1)N1CCCCCC1 | 108% | 106% (inactive) | 108% (inactive) | 115% (inactive) | 97.9% (inactive) | 8.29% (inactive) | 89.6% | 97.9% | -4.08% (inactive) | -0.49% (inactive)
14 | CC(C)Cc1n[nH]c(=O)[nH]1 | 118% | 115% (inactive) | 118% (inactive) | 93.9% (inactive) | 98.4% (inactive) | 9.75% (inactive) | 88.7% | 98.4% | -6.93% (inactive) | -9.84% (inactive)
15 | C=CCn1c(COc2cccc(C)c2)nnc1SCC(=O)NC(=O)NCc1ccco1 | 108% | 95% (inactive) | 108% (inactive) | 78.4% (inactive) | 78.2% (inactive) | -3.14% (inactive) | 81.3% | 78.2% | -5.07% (inactive) | -0.48% (inactive)
16 | Cc1nc2oc3c(NCc4ccccn4)ncnc3c2c2c1COC(C)(C)C2 | 90% | 89% (inactive) | 90% (inactive) | 85.9% (inactive) | 99.2% (inactive) | 7.06% (inactive) | 92.2% | 99.2% | -4.4% (inactive) | -1.59% (inactive)

Row | SMILES | viability [1] | Her2 level [2] | viability [3] | viability [4] | viability [5] | differential viability (reversal) ([6]; H69AR cells + 2 uM doxorubicin) | viability [6, 9] | viability [6, 10] | inhibition [7] | inhibition [8]
17 | Cc1sc2nc(SCC(=O)NCc3ccco3)n(CCc3ccccc3)c(=O)c2c1C | 102% | 86.5% (inactive) | 102% (inactive) | 58.3% (inactive) | 40% (active) | -14.2% (inactive) | 54.2% | 40% | -6.27% (inactive) | 0.82% (inactive)
18 | CC(=O)Nc1sc2c(c1C#N)CCCCC2 | 132% | 113% (inactive) | 132% (inactive) | 82.2% (inactive) | 95.6% (inactive) | 5.43% (inactive) | 90.2% | 95.6% | -4.93% (inactive) | -2.54% (inactive)
19 | O=C(CCCN1C(=O)c2ccccc2C1=O)N1CCC(c2ccccc2)C1 (stereo not given) | 110% | 108% (inactive) | 110% (inactive) | 114% (inactive) | 96.4% (inactive) | -1.44% (inactive) | 97.8% | 96.4% | -5% (inactive) | 0.33% (inactive)
20 | CC(C)=CCSc1nnc(CCNC(=O)OC(C)(C)C)o1 | 96% | 85.5% (inactive) | 96% (inactive) | 87.2% (inactive) | 96.6% (inactive) | 17.2% (inactive) | 79.3% | 96.6% | -4.8% (inactive) | 16.6% (inactive)
21 | CCn1c(SCC(=O)N2c3ccccc3CCc3ccccc32)nc2c1c(=O)n(C)c(=O)n2C | 87.5% | 107% (inactive) | 87.5% (inactive) | 92.5% (inactive) | 94.3% (inactive) | -1.58% (inactive) | 95.8% | 94.3% | -1.51% (inactive) | -6.98% (inactive)
22 | CC(C)(C)OC(=O)N1CCOCCOCCN(C(=O)OC(C)(C)C)CCOCCOCC1 | 97.5% | 112% (inactive) | 97.5% (inactive) | 83% (inactive) | 93.4% (inactive) | -2.94% (inactive) | 96.4% | 93.4% | -3.16% (inactive) | 5.74% (inactive)
23 | CCN1CCN(c2nc(-c3cccnc3)nc3ccccc23)CC1 | 89% | 94.5% (inactive) | 89% (inactive) | 101% (inactive) | 88.6% (inactive) | -2.89% (inactive) | 91.5% | 88.6% | -3.16% (inactive) | -0.63% (inactive)
24 | CCOC(=O)CN1C2=NCCN2c2ccccc21 | 89.5% | 82% (inactive) | 89.5% (inactive) | 96.1% (inactive) | 99% (inactive) | 10.9% (inactive) | 88.1% | 99% | -2.63% (inactive) | -4% (inactive)
25 | CCOC(=O)c1c(N)nn(C(=O)C(C)C)c1-c1ccccc1 | 97% | 119% (inactive) | 97% (inactive) | 82.5% (inactive) | 109% (inactive) | 15% (inactive) | 94% | 109% | -5.95% (inactive) | -9.34% (inactive)
26 | CC(=O)NC1(C(F)(F)F)NC(=O)N(CC(C)C)C1=O (stereo not given) | 103% | 109% (inactive) | 103% (inactive) | 91.1% (inactive) | 102% (inactive) | 18.8% (inactive) | 83.6% | 102% | -2.3% (inactive) | -0.66% (inactive)
27 | CN(C)S(=O)(=O)c1ccc(C(=O)N2CCCC2c2nc3ccccc3s2)cc1 (stereo not given) | 98% | 127% (inactive) | 98% (inactive) | 91.1% (inactive) | 94.9% (inactive) | 1.97% (inactive) | 92.9% | 94.9% | -1.49% (inactive) | 3.93% (inactive)
28 | COCCOC(=O)c1cc(C(=O)c2cc(F)ccc2O)coc1=N | 83.5% | 82.5% (inactive) | 83.5% (inactive) | 92% (inactive) | 91.1% (inactive) | -3.97% (inactive) | 95.1% | 91.1% | -1.56% (inactive) | -5.08% (inactive)
29 | CCOC(=O)C1CCN(C(=O)Nc2ccc3snnc3c2)CC1 | 96.5% | 88.5% (inactive) | 96.5% (inactive) | 92.2% (inactive) | 94.9% (inactive) | 5.87% (inactive) | 89% | 94.9% | -6.08% (inactive) | -0.67% (inactive)
30 | Cc1ccc2cc(C(c3nnnn3CC3CCCO3)N3CCc4ccccc4C3)c(=O)[nH]c2c1 (stereo not given) | 87% | 82% (inactive) | 87% (inactive) | 105% (inactive) | 100% (inactive) | -2.15% (inactive) | 102% | 100% | -3.84% (inactive) | -6.83% (inactive)
31 | O=C(NC1CCCCC1)C(c1ccco1)N(Cc1cccnc1)C(=O)C1COc2ccccc2O1 (stereo not given) | 100% | 84.5% (inactive) | 100% (inactive) | 91.4% (inactive) | 81.1% (inactive) | -7.03% (inactive) | 88.1% | 81.1% | -2.24% (inactive) | 2.13% (inactive)
